# Measurements taken from ChEMBL document CHEMBL1132150, “Synthesis and evaluation of 3-trifluoromethyl-7-substituted-1,2,3, 4-tetrahydroisoquinolines as selective inhibitors of phenylethanolamine N-methyltransferase versus the alpha(2)-adrenoceptor” (J Med Chem, 1999).
# pKi: −log10 of the molar value.
# How the values were obtained:
# [1] = target: T1, Adrenergic receptor alpha-2 (Rattus norvegicus, UniProt P22086+P19328+P22909); test: The compound was tested in vitro for binding affinity against Alpha-2 adrenergic receptor using [3H]clonidine; format: protein assay
# T1 sequence (P22086 whole entry): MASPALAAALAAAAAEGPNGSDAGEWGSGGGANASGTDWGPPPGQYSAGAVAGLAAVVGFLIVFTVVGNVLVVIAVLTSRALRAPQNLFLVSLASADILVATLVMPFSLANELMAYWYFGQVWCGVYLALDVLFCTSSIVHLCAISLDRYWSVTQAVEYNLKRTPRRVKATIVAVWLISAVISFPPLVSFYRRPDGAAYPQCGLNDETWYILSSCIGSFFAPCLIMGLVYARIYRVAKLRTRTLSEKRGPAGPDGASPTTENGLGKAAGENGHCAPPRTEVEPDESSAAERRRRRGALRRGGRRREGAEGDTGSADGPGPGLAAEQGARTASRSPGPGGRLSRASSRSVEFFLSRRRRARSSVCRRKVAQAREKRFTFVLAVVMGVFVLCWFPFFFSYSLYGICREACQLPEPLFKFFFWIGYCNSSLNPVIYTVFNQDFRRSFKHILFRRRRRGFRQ
# T1 sequence (P19328 whole entry): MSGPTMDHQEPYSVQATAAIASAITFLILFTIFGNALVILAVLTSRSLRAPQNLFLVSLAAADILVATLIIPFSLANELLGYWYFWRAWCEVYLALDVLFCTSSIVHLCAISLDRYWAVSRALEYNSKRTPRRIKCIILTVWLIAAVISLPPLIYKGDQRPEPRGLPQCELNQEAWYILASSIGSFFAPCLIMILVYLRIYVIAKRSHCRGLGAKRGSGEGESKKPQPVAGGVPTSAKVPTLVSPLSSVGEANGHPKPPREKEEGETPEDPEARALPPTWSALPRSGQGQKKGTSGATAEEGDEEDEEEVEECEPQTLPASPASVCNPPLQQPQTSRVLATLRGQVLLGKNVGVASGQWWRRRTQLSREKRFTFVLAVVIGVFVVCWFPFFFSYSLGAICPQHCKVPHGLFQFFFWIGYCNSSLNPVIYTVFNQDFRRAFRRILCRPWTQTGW
# T1 sequence (P22909 whole entry): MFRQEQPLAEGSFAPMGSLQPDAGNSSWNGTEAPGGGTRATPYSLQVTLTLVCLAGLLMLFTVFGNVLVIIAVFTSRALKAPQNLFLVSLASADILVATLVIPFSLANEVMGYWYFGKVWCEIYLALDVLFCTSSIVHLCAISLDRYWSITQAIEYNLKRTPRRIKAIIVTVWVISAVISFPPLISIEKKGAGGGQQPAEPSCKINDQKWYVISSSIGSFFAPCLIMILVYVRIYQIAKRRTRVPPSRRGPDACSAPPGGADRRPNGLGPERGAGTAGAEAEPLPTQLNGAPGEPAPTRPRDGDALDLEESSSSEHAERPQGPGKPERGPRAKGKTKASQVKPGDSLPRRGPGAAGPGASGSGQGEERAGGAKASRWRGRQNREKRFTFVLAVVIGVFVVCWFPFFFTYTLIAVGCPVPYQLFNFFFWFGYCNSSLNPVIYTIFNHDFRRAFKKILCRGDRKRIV
# Method in brief: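 Rat cortex membranes from male Sprague–Dawley rats, homogenized in ice-cold 50 mM Tris/HCl (pH 7.7 at 25 °C), washed by three 50000g spins. [³H]clonidine final 2.0 nM, varying inhibitor levels, 25 °C for 30 min. Filtration and scintillation counting. Nonspecific binding with 2 μM phentolamine. IC50 by log–probit analysis, Ki = IC50/(1 + [clonidine]/KD). Tested as HCl or HBr salts.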
# [2] = Selectivity determined by Ki of alpha 2 receptor / Ki of PNMT
# [3] = target: T2, Phenylethanolamine N-methyltransferase (Bos taurus, UniProt P10938); test: Inhibition of PNMT (Phenylethanolamine N-Methyltransferase) in vitro
# T2 sequence (P10938 whole entry): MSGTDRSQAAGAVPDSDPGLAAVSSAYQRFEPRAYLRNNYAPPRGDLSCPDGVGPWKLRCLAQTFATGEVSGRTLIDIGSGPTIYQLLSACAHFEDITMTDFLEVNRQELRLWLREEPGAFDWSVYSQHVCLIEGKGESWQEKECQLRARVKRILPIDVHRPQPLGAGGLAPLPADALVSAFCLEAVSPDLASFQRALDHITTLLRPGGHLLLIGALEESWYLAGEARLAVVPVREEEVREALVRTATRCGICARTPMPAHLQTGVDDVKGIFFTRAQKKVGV
# Method in brief: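 Bovine adrenal PNMT, prepared through the isoelectric precipitation step, assayed radiochemically with phenylethanolamine as the variable substrate and [3H]AdoMet as methyl donor in phosphate buffer pH 8.0. Incubation was 30 min at 37 °C, quenched with borate pH 10, and product was extracted into toluene/isoamyl alcohol and counted. Three inhibitor concentrations spanning 5-fold were run in duplicate, and Ki came from a hyperbolic fit.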
# [4] = target: T1, Adrenergic receptor alpha-2; test: Compound was tested in vitro for binding affinity against Alpha-2 adrenergic receptor using [3H]clonidine; format: protein assay; conditions: for pKi: read-out: Ki
# Method in brief: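 Rat (male Sprague–Dawley) cortex membranes, washed three times by centrifugation in 50 mM Tris/HCl pH 7.7, incubated 30 min at 25 °C with 2.0 nM [3H]clonidine and varied inhibitor concentrations. Bound ligand was collected by vacuum filtration and counted. Nonspecific binding was defined with 2 μM phentolamine. IC50 came from log–probit analysis, and Ki = IC50/(1+[clonidine]/KD).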
# [5] = target: T1, Adrenergic receptor alpha-2; test: The compound was tested in vitro for binding affinity against Alpha-2 adrenergic receptor using [3H]clonidine, A precipitate was noted at 1000 uM; format: protein assay
Structure (SMILES),Selectivity [2],pKi [3],other results
NS(=O)(=O)c1ccc2c(c1)CNC(CO)C2 (stereo not drawn),4100,,pKi ([1]; read-out: Ki): 2.85
Clc1ccc2c(c1Cl)CNCC2,0.095,6.66,
O=[N+]([O-])c1ccc2c(c1)CNC(C(F)(F)F)C2 (stereo not drawn),700,5.70,Ki [4]: 1400 µM
CS(=O)(=O)c1ccc2c(c1)CNC(CO)C2 (stereo not drawn),1000,,pKi [4]: 3.18
FC(F)(F)C1Cc2ccccc2CN1 (stereo not drawn),27,4.82,
CS(=O)(=O)c1ccc2c(c1)CNC(C(F)(F)F)C2 (stereo not drawn),110,4.44,
FC(F)(F)C1Cc2ccc(Br)cc2CN1 (stereo not drawn),> 1900,,Ki [5]: > 1000 µM
c1ccc2c(c1)CCNC2,0.035,,
CCC1Cc2ccccc2CN1 (stereo not drawn),0.028,,Ki [1]: 0.67 µM
COCC1Cc2ccccc2CN1 (stereo not drawn),0.3,,pKi [4]: 5.55
CC1Cc2ccccc2CN1 (stereo not drawn),0.36,,
N#Cc1ccc2c(c1)CNC(C(F)(F)F)C2 (stereo not drawn),220,,
COc1ccc2c3c([nH]c2c1)C=NCC3 [CGS-19281A],4.4,5.57,Ki [1]: 12 µM
OCC1Cc2ccccc2CN1 (stereo not drawn),6,,pKi [4]: 5.18
Clc1ccc2c(c1Cl)CNCCC2,,,Ki [1]: 4.5 µM
